For 11 compounds, normalized fluorogen binding results are on record in PubChem BioAssay AID651936 (NMMLSC, 2012).

Structures are written as SMILES.

The test system of the assay is AM2.2-beta2AR cells, FAP fluorogen binding after washes, flow cytometry. As to the kind of experiment: washout recovery of fluorogen binding to FAP – AM2.2-beta2AR cells, powder sets 3 and 4, mechanism study for beta2AR internalization ligand project (AID 651936). The procedure, abridged:
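Assay system: AM2.2-beta2AR cells / Buffer or medium: serum-free RPMI for compound exposure, RPMI with 1% FBS for washes / Reagent: TO1-2p at 150 nM final, added to cell aliquots / Schedule: compound exposure 90 min, 37 °C / Measured by: flow cytometry / Benchmarks: DMSO-only treated cells as negative control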

As to `CCOC(=O)N1CCN(C(=O)CN(C)S(=O)(=O)c2ccc(Cl)cc2)CC1`, the normalized fluorogen binding (at 10 µM (top of the series)) is 0.122. Consider `CCCCC(=O)Nc1ccc(S(=O)(=O)N2CCCCC2c2cccnc2)cc1` (configuration not stated), for which the normalized fluorogen binding (at 0.3 µM (top of the series)) is 0.181. Regarding `Cc1ccc(S(=O)(=O)N2CCCCC2C(=O)N2CCN(c3ccc(C(F)(F)F)cn3)CC2)cc1` (configuration not stated), the normalized fluorogen binding (at 100 µM (top of the series)) was 0.154. Consider `CN(CC(=O)N1CCN(c2ccccn2)CC1)S(=O)(=O)c1ccc(Br)cc1`, for which, for the setting “at 0.2 µM (top of the series)”, the normalized fluorogen binding was 0.145. On the same count and under the same terms, with `CN(CC(=O)N1CCN(c2ccccn2)CC1)S(=O)(=O)c1ccc(Cl)cc1` the figure was 0.143. With `CN(CC(=O)N1CCN(c2ccccn2)CC1)S(=O)(=O)c1ccccc1`, the normalized fluorogen binding (at 0.85 µM (top of the series)) is 0.218. As for `Cc1ccc(S(=O)(=O)N(C)CC(=O)N2CCN(c3ccccn3)CC2)cc1`, the normalized fluorogen binding (at 0.8 µM (top of the series)) was 0.124. For `O=C(Nc1ccc(S(=O)(=O)N2CCCCC2c2cccnc2)cc1)c1c(F)cccc1F` (configuration not stated), for the setting “at 2 µM (top of the series)”, the normalized fluorogen binding was 0.232. As to `CN(CC(=O)N1CCN(c2cccc(C(F)(F)F)c2)CC1)S(=O)(=O)c1ccc(F)cc1`, the normalized fluorogen binding (at 60 µM (top of the series)) is 0.233. Same read-out and setting: with `CC(C)n1nnc2cc(S(=O)(=O)N(C)CC(=O)N3CCN(c4ccccn4)CC3)ccc21` the figure was 0.257.

With `CC(=O)Nc1ccc(S(=O)(=O)N2CCCCC2c2cccnc2)cc1` (configuration not stated), the normalized fluorogen binding (at 1.4 µM (top of the series)) was 0.147 and the normalized fluorogen binding (at 60 µM (top of the series)) was 0.642.
